Experimental findings from ChEMBL document CHEMBL4431364, “Discovery and synthetic optimization of a novel scaffold for hydrophobic tunnel-targeted autotaxin inhibition” (Bioorg Med Chem, 2016) are described below.

Test [1] concerns the target T1, Autotaxin (Homo sapiens, UniProt Q13822). Description: Inhibition of C-terminal FLAG tagged human recombinant ATX expressed in insect sf9 cells using FS-3 as substrate measured every 2 mins for 60 mins by FRET assay. Put shortly: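 Dose response over 0.03 to 30 μM compound, 10 nM human FLAG-fusion ATX, 1 μM FS-3 in pH 8.0 Tris/BSA assay buffer. Fluorescence at 485/520 nm every 2 min for 60 min at 37 °C, normalized to no-ATX and no-compound controls. IC50 by non-linear regression. Triplicate.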

The target of test [2] is T1, Autotaxin. Kind of test: Inhibition of C-terminal FLAG tagged human recombinant ATX expressed in insect sf9 cells at 10 uM using FS-3 as substrate measured every 2 mins for 60 mins by FRET assay. The method in brief:
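10 μM compound with 10 nM human FLAG-fusion ATX in pH 8.0 Tris buffer (30 μM BSA, 1 mM CaCl2, 1 mM MgCl2, 5 mM KCl, 140 mM NaCl) and 1 μM FS-3. Fluorescence at ex 485/em 520 nm read every 2 min for 60 min at 37 °C. Normalized to no-ATX (0%) and ATX without compound (100%). Triplicate.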

For test [3], the target named is T1, Autotaxin. Kind of test: Inhibition of C-terminal FLAG tagged human recombinant ATX expressed in insect sf9 cells at 10 uM using pNP-TMP as substrate measured every 2 mins for 60 mins by absorbance.

As for `O=C(COc1cccc(C(F)(F)F)c1)N1CCN(c2cccc([N+](=O)[O-])c2)CC1`, the concentration for half-maximal inhibition (IC50) at Autotaxin [1] came to 4.6 µM. Further, the values for the inhibition at Autotaxin [2] and at Autotaxin [3] were 61.9% and 14.3%, respectively.
The matching figures for `O=C(COc1cccc(C(F)(F)F)c1)N1CCN(c2ccc([N+](=O)[O-])cc2)CC1`: 4.9 µM, 63.3% and 4.1%.
Turning to `O=C(COc1ccc(F)cc1)N1CCN(c2ccc([N+](=O)[O-])cc2)CC1`, the half-maximal inhibitory concentration (IC50) at Autotaxin [1] was found to be 6.4 µM. The inhibition on Autotaxin [2] was determined as 65.4%.
For `O=C(O)c1ccc(N2CCN(C(=O)COc3cccc(Cl)c3)CC2)cc1`, at Autotaxin [1], the IC50 is 6.5 µM. Moreover, the inhibition at Autotaxin [2] was determined as 56%; on Autotaxin [3], 6.8%.
For `O=C(COc1ccc(C(F)(F)F)cc1)N1CCN(c2ccc([N+](=O)[O-])cc2)CC1`, in that order: 8.1 µM, 50.2% and 26.6%.
The matching figures for `O=C(COc1cccc(Cl)c1)N1CCN(c2cccc([N+](=O)[O-])c2)CC1`: 5.8 µM, 62.4% and 17.1%.
For the compound `CC(=O)OC1(C(=O)COC(=O)c2ccco2)CC2CCC3C4C=CC(=O)CC4(C)CCC3C2(C)C1` (configuration not stated), on Autotaxin [1], the IC50 was determined as 5.7 µM. At Autotaxin [2], the inhibition lay within 59.6 to 59.7%.
With `O=C(O)c1cccc(N2CCN(C(=O)COc3ccccc3C(F)(F)F)CC2)c1`, the IC50 on Autotaxin [1] worked out at 8.1 µM. For the same compound, the inhibition stood at 51.5% at Autotaxin [2] and 23.7% on Autotaxin [3].
The matching figures for `O=C(COc1ccc(Cl)cc1)N1CCN(c2ccccc2[N+](=O)[O-])CC1`: 8.2 µM, 59.1% and 38%.
For `COc1ccc2c(c1)C(NCc1cc(OC)c(OC)cc1N)CCO2` (configuration not stated), the 50% inhibitory concentration (IC50) at Autotaxin [1] turned out to be 6.6 µM. For the same compound, the inhibition on Autotaxin [2] came out at 48%; at Autotaxin [3], 7.5%.
The matching figures for `O=C(COc1ccc(Cl)cc1Cl)N1CCN(c2ccccc2[N+](=O)[O-])CC1`: 4.1 µM, 69.8% and 37.1%.
For `O=C(COc1cccc(F)c1)N1CCN(c2cccc([N+](=O)[O-])c2)CC1`, in that order: 6.2 µM, 59.8% and 13.3%.
For `CCCCCCCCCCCCCC(=O)NC(CCC(=O)O)C(=O)O` (configuration not stated), in that order: 6 µM, 54.1% and -6.9%.
Consider `O=C(COc1ccccc1C(F)(F)F)N1CCN(c2ccccc2[N+](=O)[O-])CC1`, for which, at Autotaxin [1], the 50% inhibitory concentration (IC50) turned out to be 11.4 µM. Besides, the inhibition was 50% on Autotaxin [2] and 38.2% at Autotaxin [3].
The matching figures for `O=C(O)c1cccc(N2CCN(C(=O)COc3cccc(F)c3)CC2)c1`: 8.9 µM, 55.2% and 30.2%.
The matching figures for `O=C(O)c1cccc(N2CCN(C(=O)COc3ccc(F)cc3)CC2)c1`: 4.6 µM, 58.1% and 41.1%.
The matching figures for `O=C(COc1ccccc1C(F)(F)F)N1CCN(c2ccc([N+](=O)[O-])cc2)CC1`: 9.2 µM, 54.6% and -3.7%.
As to `O=C(COc1ccc(Cl)cc1)N1CCN(c2cccc([N+](=O)[O-])c2)CC1`, the half-inhibitory concentration (IC50) at Autotaxin [1] was found to be 5.4 µM. Further, the inhibition was 62.6% at Autotaxin [2] and 23.8% on Autotaxin [3].
Regarding `O=C(COc1cccc(F)c1)N1CCN(c2ccc([N+](=O)[O-])cc2)CC1`, the half-maximal inhibitory concentration (IC50) at Autotaxin [1] was determined as 6.6 µM. The inhibition on Autotaxin [2] is 63%.
As to `O=C(O)c1ccc(N2CCN(C(=O)COc3ccc(Cl)cc3)CC2)cc1`, the IC50 at Autotaxin [1] amounted to 4.1 µM. In addition, the results for the inhibition at Autotaxin [2] and on Autotaxin [3] were 50.8% and 19.6%, respectively.
For `O=C(O)c1cccc(N2CCN(C(=O)COc3ccc(C(F)(F)F)cc3)CC2)c1`, in that order: 7.5 µM, 65% and 31.6%.
Regarding `O=C(O)c1ccccc1N1CCN(C(=O)COc2cccc(Cl)c2)CC1`, the figures for the inhibition on Autotaxin [2] and at Autotaxin [3] were 24.4% and -3.3%, respectively.

Broadly, the IC50 is the concentration that gives 50% inhibition. Usually inhibition stands for the change of the read-out against control, counted positive when it falls.
